How the values were obtained:
Mus musculus [1] = organism: Mus musculus; test: Effective dose against Pseudomonas aeruginosa infection in mice; assay type: functional
Procedure, shortened: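 B6D2F1 mice made myelosuppressed with cyclophosphamide 200 mg/kg sc on day -4. Compound given iv as Tris salt on day -1. Survival scored over 4 days, groups of 10. ED50 obtained by Probit analysis.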

Mus musculus [2] = organism: Mus musculus; test: Compound was tested for its potency to induce TNF-alpha in murine macrophage cultures in the absence of INF at 1 mg/mL concentration; assay type: functional
Procedure, shortened: (§1)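 Bone marrow cells from B6D2F1 mouse femurs differentiated 8-10 days at 37 °C, 5% CO2 in DMEM with 10% FCS, 5% horse serum and 20% L929 supernatant (CSF-1). Macrophages at 10⁶ cells/mL adhered 3 h, then incubated overnight without IFN-γ. Washed, exposed 4 h to compound in serum-free medium. Supernatant TNF-α measured by cytotoxicity to actinomycin-D-treated L929 cells, as IU/mL.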

Mus musculus [3] = organism: Mus musculus; test: Compound was tested for its potency to induce TNF-alpha in murine macrophage cultures in the absence of INF at 10 mg/mL concentration; assay type: functional; procedure, shortened: as §1
Mus musculus [4] = organism: Mus musculus; test: Compound was tested for its potency to induce TNF-alpha in murine macrophage cultures in the presence of INF at 10 mg/mL concentration; assay type: functional
Procedure, shortened: (§2)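 Macrophages derived from B6D2F1 mouse bone marrow (8-10 days with L929 supernatant as CSF-1 source), plated at 10⁶ cells/mL. Adherent cells primed overnight with 100 units/mL interferon γ, washed, then incubated 4 h with compound in serum-free medium. TNF-α in supernatants determined by cytotoxicity to actinomycin-D-treated L929 cells, as IU/mL.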

Mus musculus [5] = test: Nonspecific resistance against Pseudomonas aeruginosa infection in mice; administration of a single dose (12.5 mg/kg) 1 day prior to infection, group size 10 mice; assay type: functional
Procedure, shortened: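 B6D2F1 mice given cyclophosphamide 200 mg/kg s.c. on day -4, then a single i.v. dose of 12.5 mg/kg on day -1 (Tris salts). Survival scored after 4 days of observation. Groups of 10 mice.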

[6] = The endotoxic potential (LD50) by iv administration and ip administration of galactosamine (400 mg/kg); assay type: ADME, organism-based; details: mouse, in vivo
Procedure, shortened: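 C57BL/6 mice, groups of six. Serial dilutions given i.v. by tail vein (0.2 mL, saline, or isotonic glucose with 1% ethanol) together with galactosamine 400 mg/kg i.p. LD50 calculated by probit analysis from survivors at 1 day.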

Mus musculus [7] = organism: Mus musculus; test: Compound was tested for its potency to induce TNF-alpha in murine macrophage cultures in the presence of INF at 1 mg/mL concentration; assay type: functional; procedure, shortened: as §2

CCCCCCCCCCCC(O)CC(=O)NC1C(OC(=O)C[C@H](NC(=O)CC(O)CCCCCCCCCCC)C(=O)O)OC(CO)C(O)C1OC(=O)CC(O)CCCCCCCCCCC (stereo partly drawn)
ED50 (Mus musculus [1]): > 12.5 mg/kg | Activity (Mus musculus [2]): 0 IU ml-1 | Activity (Mus musculus [3]): 446 IU ml-1 | Activity (Mus musculus [4]): 899 IU ml-1 | NSR survival rate (Mus musculus [5]): 8 | LD50 [6]: 1 mg/kg | Activity (Mus musculus [7]): 25 IU ml-1

CCCCCCCCCCCC(O)CC(=O)NC1C(OC(=O)CC[C@H](NC(=O)CC(O)CCCCCCCCCCC)C(=O)O)OC(CO)C(O)C1NC(=O)CC(O)CCCCCCCCCCC (stereo partly drawn)
ED50 (Mus musculus [1]): 1.5 mg/kg | Activity (Mus musculus [2]): 175 IU ml-1 | Activity (Mus musculus [3]): 1069 IU ml-1 | Activity (Mus musculus [4]): 1570 IU ml-1 | NSR survival rate (Mus musculus [5]): 8 | LD50 [6]: 0.2 mg/kg | Activity (Mus musculus [7]): 294 IU ml-1

CCCCCCCCCCCC(O)CC(=O)NC1C(OCCCN(CC(=O)O)C(=O)CC(O)CCCCCCCCCCC)OC(CO)C(O)C1O (stereo not drawn)
Activity (Mus musculus [3]): 0 IU ml-1 | Activity (Mus musculus [4]): 0 IU ml-1 | NSR survival rate (Mus musculus [5]): 3 | LD50 [6]: > 5 mg/kg

CCCCCCCCCCCC(O)CC(=O)NC1C(OCCCN(CC(=O)O)C(=O)CC(O)CCCCCCCCCCC)OC(CO)C(O)C1OC(=O)CC(O)CCCCCCCCCCC (stereo not drawn)
ED50 (Mus musculus [1]): 1.5 mg/kg | Activity (Mus musculus [2]): 523 IU ml-1 | Activity (Mus musculus [3]): 1498 IU ml-1 | Activity (Mus musculus [4]): 3050 IU ml-1 | NSR survival rate (Mus musculus [5]): 10 | LD50 [6]: 0.1 mg/kg | Activity (Mus musculus [7]): 920 IU ml-1

CCCCCCCCCCCC(O)CC(=O)NC1C(OC(=O)CC[C@@H](NC(=O)CC(O)CCCCCCCCCCC)C(=O)O)OC(CO)C(O)C1OC(=O)CC(O)CCCCCCCCCCC (stereo partly drawn)
ED50 (Mus musculus [1]): 0.3 mg/kg | Activity (Mus musculus [2]): 518 IU ml-1 | Activity (Mus musculus [3]): 688 IU ml-1 | Activity (Mus musculus [4]): >2409 IU ml-1 | NSR survival rate (Mus musculus [5]): 10 | LD50 [6]: 0.04 mg/kg | Activity (Mus musculus [7]): >2409 IU ml-1

CCCCCCCCCCCC(O)CC(=O)NC1C(OC(=O)C[C@@H](NC(=O)CC(O)CCCCCCCCCCC)C(=O)O)OC(CO)C(O)C1OC(=O)CC(O)CCCCCCCCCCC (stereo partly drawn)
ED50 (Mus musculus [1]): 3.1 mg/kg | Activity (Mus musculus [2]): 218 IU ml-1 | Activity (Mus musculus [3]): 618 IU ml-1 | Activity (Mus musculus [4]): 2768 IU ml-1 | NSR survival rate (Mus musculus [5]): 10 | LD50 [6]: < 0.05 mg/kg | Activity (Mus musculus [7]): 2708 IU ml-1

CCCCCCCCCCCC(O)CC(=O)NC1C(OC(=O)CC[C@@H](NC(=O)CC(O)CCCCCCCCCCC)C(=O)O)OC(CO)C(O)C1NC(=O)CC(O)CCCCCCCCCCC (stereo partly drawn)
ED50 (Mus musculus [1]): > 25 mg/kg | Activity (Mus musculus [2]): 27 IU ml-1 | Activity (Mus musculus [3]): 464 IU ml-1 | Activity (Mus musculus [4]): 609 IU ml-1 | NSR survival rate (Mus musculus [5]): 3 | LD50 [6]: 5.1 mg/kg | Activity (Mus musculus [7]): 151 IU ml-1

CCCCCCCCCCCC(O)CC(=O)NC1C(OC(=O)CC[C@H](NC(=O)CC(O)CCCCCCCCCCC)C(=O)O)OC(CO)C(O)C1OC(=O)CC(O)CCCCCCCCCCC (stereo partly drawn)
ED50 (Mus musculus [1]): 5.7 mg/kg | Activity (Mus musculus [2]): 270 IU ml-1 | Activity (Mus musculus [3]): 576 IU ml-1 | Activity (Mus musculus [4]): 3285 IU ml-1 | NSR survival rate (Mus musculus [5]): 9 | LD50 [6]: 0.3 mg/kg | Activity (Mus musculus [7]): 1511 IU ml-1

— ChEMBL document CHEMBL1126219, “Acyclic analogues of lipid A: synthesis and biological activities” (J Med Chem, 1992)
